In ChEMBL document CHEMBL2163280 (J Med Chem, 2012):
The source made the active and inactive calls. No cut-off for these calls is given here.

Experiments:
[1] = molecular target: Neuronal acetylcholine receptor; alpha2/beta4 (Rattus norvegicus) (UniProt P12389+P12392); assay: Displacement of [3H]epibatidine from rat alpha2beta4 nACHR at 10 uM; assay type: protein-complex assay
Rattus norvegicus = species on record: Rattus norvegicus; assay: Displacement of [3H]epibatidine from rat forebrain alpha4beta2* nACHR at 10 uM
[2] = molecular target: Neuronal acetylcholine receptor; alpha4/beta2 (Rattus norvegicus, UniProt P09483+P12390); assay: Displacement of [3H]epibatidine from rat alpha4beta2 nACHR; assay type: protein-complex assay
Mus musculus [3] = assay: Antidepressant activity in BALB/cJ mouse assessed as reduction in immobility at 20 mg/kg, po measured after 30 mins post drug administration by forced swim test; assay type: functional, organism-based; set-up: dose 20 mg/kg
How it was run: (§1)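 Male BALB/cJ mice, 8–10 weeks old, housed four per cage at 22±2 °C on a 12 h light–dark cycle. Drug was dissolved in injectable water and given ip or by oral gavage at 10 mL/kg. After 30 min, each mouse was placed in a glass cylinder of water (23±1 °C, 12 cm deep), and time floating immobile was scored over 6 min. n = 9–10/group; ANOVA, then Fisher's PLSD against vehicle.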

Mus musculus [4] = assay: Antidepressant activity in BALB/cJ mouse assessed as reduction in immobility at 10 mg/kg, ip measured after 30 mins post drug administration by forced swim test; assay type: functional, organism-based; set-up: dose 10 mg/kg; how it was run: as §1
[5] = molecular target: Acetylcholine receptor; alpha1/beta1/delta/gamma (Homo sapiens) (UniProt P02708+P07510+P11230+Q07001); assay: Agonist activity at alpha1betagammadelta nACHR in human TE671/RD cells by 86Rb+ efflux assay; assay type: functional, cell-based
[6] = molecular target: Neuronal acetylcholine receptor; alpha4/beta4 (Rattus norvegicus) (UniProt P09483+P12392); assay: Displacement of [3H]epibatidine from rat alpha4beta4 nACHR at 10 uM; assay type: protein-complex assay
[7] = molecular target: Neuronal acetylcholine receptor; alpha3/beta2 (Rattus norvegicus) (UniProt P04757+P12390); assay: Displacement of [3H]epibatidine from rat alpha3beta2 nACHR at 10 uM; assay type: protein-complex assay
[8] = molecular target: Neuronal acetylcholine receptor; alpha3/beta4 (Rattus norvegicus) (UniProt P04757+P12392); assay: Displacement of [3H]epibatidine from rat alpha3beta4 nACHR at 10 uM; assay type: protein-complex assay
[9] = system: Neuronal acetylcholine receptor alpha2/beta2 rat; assay: Displacement of [3H]epibatidine from rat alpha2beta2 nACHR at 10 uM
[10] = molecular target: Neuronal acetylcholine receptor; alpha4/beta2 (Rattus norvegicus) (UniProt P09483+P12390); assay: Displacement of [3H]epibatidine from rat alpha4beta2 nACHR at 10 uM; assay type: protein-complex assay

## COCc1cc(OC[C@@H]2CCN2)no1
[1]
  Activity: < 50%
Rattus norvegicus
  Activity: < 50%

## CN[C@H]1CC[C@@H](c2ccc(Cl)c(Cl)c2)c2ccccc21
Mus musculus [3]
  Activity: Active
Mus musculus [4]
  Activity: Active

## Cc1cc(OC[C@@H]2CCN2)no1
[5]
  Activity: inactive

## c1c(OC[C@@H]2CCN2)noc1COCC1CC1
[1]
  Activity: < 50%
[6]
  Activity: < 50%
[7]
  Activity: < 50%
[5]
  Activity: inactive
[8]
  Activity: < 50%
[9]
  Activity: < 50%
[10]
  Activity: < 50%
Rattus norvegicus
  Activity: < 50%

## c1ccc(OCc2cc(OC[C@@H]3CCCN3)on2)cc1
[5]
  Activity: inactive

## OCc1cc(OC[C@@H]2CCN2)no1
[5]
  Activity: inactive

## CCNC(=O)OCc1cc(OC[C@@H]2CCN2)on1
[5]
  Activity: inactive

## O=C(Nc1ccccc1)OCc1cc(OC[C@@H]2CCN2)on1
[5]
  Activity: inactive

## FCc1cc(OC[C@@H]2CCN2)on1
[5]
  Activity: inactive
